Reference: publication PMC6697164 (Cancer discovery, 2019)

Legend:
[1] = tested on: TET2; assay: TET2 activity and 5-hmC levels upon TPO or G-CSF stimulation; type: cell-based; conditions: Fig. S1A-D
Summary of the method: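 Total TET activity was measured in nuclear lysates, with protein quantified by Bradford assay, using a fluorescence ELISA in which plate-coated 5-mC substrate is converted to 5-hmC and detected with an anti-5-hmC antibody. 5-hmC content was measured on 200 ng DNA per assay and expressed as a percentage of total DNA.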

[2] = tested on: TET2; assay: Total TET activity; type: cell-based, human; conditions: inhibitor 10 nM for 1 hr prior to FLT3L stimulation for 30 minutes; CD34+ stem/early progenitors; three biological replicates
Summary of the method: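 Healthy-donor CD34+ cells, CliniMACS-purified, cultured 4 days in IMDM, 20% human serum, TPO/FLT3L/IL-3/IL-6 (20 ng/mL each), SCF 100 ng/mL. Cytokine-washed, held 4 hrs in IMDM/1% BSA, inhibitor 1 hr, then FLT3L (100 ng/ml) 30 min. Nuclear lysates (Bradford-normalised) on 5-mC-coated wells, 5-hmC detected fluorometrically. Standard curve 0–2 ng, ng/min/mg. Unstimulated and stimulated controls; mean ± SEM, three biological replicates.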

TPO: cytokine thrombopoietin
5hm-C levels upon cytokine stimulation [1]: increased | TET2 activity upon cytokine stimulation [1]: increased

CC(C)(C)c1cc(NC(=O)Nc2ccc(-c3cn4c(n3)sc3cc(OCCN5CCOCC5)ccc34)cc2)no1 [AC2220]
Effect on FLT3L-stimulated TET2 activity [2]: Inhibition of TET2 activity

CNC(=O)c1cc(Oc2ccc(NC(=O)Nc3ccc(Cl)c(C(F)(F)F)c3)cc2)ccn1 [Sorafenib]
Effect on FLT3L-stimulated TET2 activity [2]: Inhibition of TET2 activity

B1: G-CSF: cytokine granulocyte colony stimulation factor (protein, UniProt P09919 31-207, looked up)
Granulocyte …: TPLGPASSLPQSFLLKCLEQVRKIQGDGAALQEKLVSECATYKLCHPEELVLLGHSLGIPWAPLSSCPSQALQLAGCLSQLHSGLFLYQGLLQALEGISPELGPTLDTLQLDVADFATTIWQQMEELGMAPALQPTQGAMPAFASAFQRRAGGVLVASHLQSFLEVSYRVLRHLAQP
5hm-C levels upon cytokine stimulation [1]: increased | TET2 activity upon cytokine stimulation [1]: increased
